# Test results published in ChEMBL document CHEMBL2375308, “Synthesis and selected immunological properties of substituted quino[3,2-b]benzo[1,4]thiazines” (Eur J Med Chem, 2013).
# Columns and labels:
# PBMC [1] = assay: Inhibition of LPS-induced TNFalpha production in human PBMC at 25 ug/mL after overnight incubation relative to DMSO-treated control; type: functional
# Method in brief: (§1)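 Single-donor venous blood diluted 10× in RPMI-1640, 1 mL aliquots, stimulated with LPS (E. coli O111:B4). Compounds added at […]; corresponding DMSO dilutions as controls. Overnight incubation, supernatants frozen at −20 °C, TNF-α measured by biological assay; percentage inhibition versus DMSO control.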
# PBMC [2] = assay: Inhibition of LPS-induced TNFalpha production in human PBMC at 5 ug/mL after overnight incubation relative to DMSO-treated control; type: functional; method in brief: as §1
# PBMC [3] = assay: Antiproliferative activity against PHA-stimulated human PBMC at 50 ug/mL after 4 days by MTT assay relative to DMSO-treated control; type: functional
# Method in brief: (§2)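 PBMC from one donor's heparinized blood, Ficoll gradient isolated, in RPMI-1640 with 10% FCS; 2 × 10⁵ cells/well. PHA added at […]; compounds from DMSO stock (10 mg/mL) diluted in medium; matching DMSO dilutions as control. Four-day culture, proliferation read by MTT colorimetry; percentage inhibition versus control.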
# PBMC [4] = assay: Antiproliferative activity against PHA-stimulated human PBMC at 10 ug/mL after 4 days by MTT assay relative to DMSO-treated control; type: functional; method in brief: as §2
# PBMC [5] = assay: Cytotoxicity against human PBMC cells at 10 ug/mL after 24 hrs by MTT assay relative to DMSO-treated control; type: cell-based
# Method in brief: (§3)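 Ficoll-isolated PBMC ([…]) in supplemented RPMI-1640, 2 × 10⁵/well, cultured 24 h with the preparations at the indicated concentrations; compounds dissolved in DMSO (10 mg/mL stock) and diluted in medium.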
# PBMC [6] = assay: Cytotoxicity against human PBMC cells at 50 ug/mL after 24 hrs by MTT assay relative to DMSO-treated control; type: cell-based; method in brief: as §3
Compound,inhibition at 25 µg/mL (PBMC [1]) [%],inhibition at 5 µg/mL (PBMC [2]) [%],Activity (PBMC [3]) [%],Activity (PBMC [4]) [%],Activity (PBMC [5]),Activity (PBMC [6])
CCOC(=O)NCCCCN1c2ccc(SC)cc2Sc2cc3ccccc3nc21,33.1,50.9,27.8,44.3,Non-toxic,Non-toxic
Brc1cccc2c1Sc1cc3ccccc3nc1N2,8.4,13.6,16.4,0.1,Non-toxic,Non-toxic
CSc1ccc2c(c1)Sc1cc3ccccc3nc1N2CCCCNS(=O)(=O)c1ccc(C)cc1,37.5,70.4,-34.7,-5,Non-toxic,Non-toxic
CSc1ccc2c(c1)Sc1cc3ccccc3nc1N2CCCNS(=O)(=O)c1ccc(C)cc1,20.8,72.1,-46.4,-5.3,Non-toxic,Non-toxic
FC(F)(F)c1ccc2c(c1)Nc1nc3ccccc3cc1S2,48.8,72.3,0.3,21.7,Non-toxic,21.5%
CCOC(=O)NCCCCN1c2ccc(Cl)cc2Sc2cc3ccccc3nc21,8.41,13.2,-12,-0.7,Non-toxic,Non-toxic
CN1CCCCC1CCN1c2ccccc2Sc2cc3ccccc3nc21 (stereo not drawn),62.4,49.1,39.8,-23.5,Non-toxic,4.5%
c1ccc2c(c1)Nc1nc3ccccc3cc1S2,16.1,25.6,14.4,7.1,Non-toxic,Non-toxic
Clc1ccc2c(c1)Sc1cc3ccccc3nc1N2CCN1CCCCC1,56.7,-70.5,98.2,96.3,19.2%,83.8%
CCOC(=O)NCCCCN1c2ccccc2Sc2cc3ccccc3nc21,12.3,0.2,83.7,73.9,Non-toxic,Non-toxic
CSc1ccc2c(c1)Sc1cc3ccccc3nc1N2CCCNC(C)=O,64.5,71.7,68.8,72.5,Non-toxic,Non-toxic
CSc1ccc2c(c1)Sc1cc3ccccc3nc1N2,19.2,22.5,2.9,0,Non-toxic,Non-toxic
FC(F)(F)c1ccc2c(c1)Sc1cc3ccccc3nc1N2,-5.6,51.1,61,24.9,Non-toxic,Non-toxic
Cc1ccc(S(=O)(=O)NCCCCN2c3ccccc3Sc3cc4ccccc4nc32)cc1,12.5,15.8,2.4,3.3,Non-toxic,Non-toxic
Cc1ccc2c(c1)Sc1cc3ccccc3nc1N2,66.6,54.1,-6.2,-17.9,2.4%,15.4%
Brc1ccc2c(c1)Sc1cc3ccccc3nc1N2,10.1,16.2,19,-9.7,Non-toxic,Non-toxic
Brc1ccc2c(c1)Nc1nc3ccccc3cc1S2,-25,11.2,20.6,4.3,Non-toxic,Non-toxic
Clc1ccc2c(c1)Nc1nc3ccccc3cc1S2,19.2,-1.2,27.1,16.3,Non-toxic,Non-toxic
CSc1ccc2c(c1)Sc1cc3ccccc3nc1N2CCCCNS(C)(=O)=O,13.2,72.8,62.7,53.3,Non-toxic,Non-toxic

Compound,inhibition at 25 µg/mL (PBMC [1]) [%],inhibition at 5 µg/mL (PBMC [2]) [%],Activity (PBMC [3]) [%],Activity (PBMC [4]) [%],Activity (PBMC [5]),Activity (PBMC [6])
CS(=O)(=O)NCCCN1c2ccc(Cl)cc2Sc2cc3ccccc3nc21,30.5,1.2,74.4,73.4,Non-toxic,Non-toxic
CCOC(=O)NCCCN1c2ccccc2Sc2cc3ccccc3nc21,14.1,7.7,88.4,69.7,Non-toxic,Non-toxic
Cc1ccc(S(=O)(=O)NCCCN2c3ccc(Cl)cc3Sc3cc4ccccc4nc32)cc1,20.9,5.9,22.7,12.9,Non-toxic,Non-toxic
CSc1ccc2c(c1)Sc1cc3ccccc3nc1N2CCN1CCCCC1,34.6,49.2,92,93.8,18%,91.7%
FC(F)(F)c1cccc2c1Sc1cc3ccccc3nc1N2,-2.6,74.9,13.6,2.3,5%,Non-toxic
O=C(NCCCl)NCCCN1c2ccccc2Sc2cc3ccccc3nc21,5,14.6,77.9,11.2,8.5%,Non-toxic
CS(=O)(=O)NCCCCN1c2ccc(Cl)cc2Sc2cc3ccccc3nc21,24.5,-7.5,43.9,59.4,Non-toxic,Non-toxic
CC(=O)NCCCCN1c2ccccc2Sc2cc3ccccc3nc21,20.2,0,94.3,72.7,Non-toxic,Non-toxic
CSc1ccc2c(c1)Sc1cc3ccccc3nc1N2CCCCNC(C)=O,60.4,46.8,42,54.7,Non-toxic,7.9%
CSc1ccc2c(c1)Sc1cc3ccccc3nc1N2CCCNC(=O)NCCCl,1,50.7,93.7,93,Non-toxic,92.7%
CC(=O)NCCCN1c2ccc(Cl)cc2Sc2cc3ccccc3nc21,60.6,11.4,58.3,50.8,Non-toxic,Non-toxic
CC(=O)NCCCN1c2ccccc2Sc2cc3ccccc3nc21,32.2,-0.4,92.4,68.7,Non-toxic,91.9%
O=C(NCCCl)NCCCCN1c2ccccc2Sc2cc3ccccc3nc21,4.3,-1.8,88.7,16.6,7.9%,Non-toxic
O=C(NCCCl)NCCCCN1c2ccc(Cl)cc2Sc2cc3ccccc3nc21,56,54.8,94.6,98.4,19.2%,86.3%
CSc1ccc2c(c1)Sc1cc3ccccc3nc1N2CCCNS(C)(=O)=O,47.5,73.7,65.4,57.3,Non-toxic,Non-toxic
Clc1ccc2c(c1)Sc1cc3ccccc3nc1N2,9.6,2,5.7,-0.3,Non-toxic,Non-toxic
CCOC(=O)NCCCN1c2ccc(SC)cc2Sc2cc3ccccc3nc21,70.1,74.9,38.8,45.4,Non-toxic,Non-toxic
Fc1ccc2c(c1)Sc1cc3ccccc3nc1N2,–,–,–,100,50%,–
